Test results: ChEMBL document CHEMBL1156620, “Structure-activity relationship studies on a novel class of antiproliferative agents derived from Lavendustin A. Part I: Ring A modifications” (Bioorg Med Chem, 2008)

Tests used:
HaCaT [1] = assay: Antiproliferative activity against human HaCaT cells after 3 days by sulforhodamine B assay; assay type: functional, cell-based; settings: 72 h
Summary of the method: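 HaCaT keratinocytes kept in DMEM with 5% FCS, trypsinized and seeded at 4000 cells/0.2 mL/well in 96-well plates. Medium swapped after 24 h for fresh medium with graded compound concentrations. Proliferation read by sulforhodamine B colorimetry after 3 days. IC50 taken as the average of at least two independent measurements.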

HaCaT [2] = assay: Antimitotic activity against human HaCaT cells assessed as mitotic index at 2.5 uM after 20 hrs; assay type: functional
Summary of the method: (§1)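 HaCaT cells grown in DMEM with 5% FCS, seeded in chamber slides at 24000 cells/0.4 ml/well. After 24 h, medium replaced with fresh medium containing the stated compound concentration, then 20 h incubation. Cells fixed in 90% acetone for 5 min at room temperature. DNA stained with DAPI (0.5 μg/ml, 1 h, RT). Metaphase-arrested cells scored by fluorescence microscopy, at least 300 cells per concentration. Mitotic index = 100% × mitotic/total cells.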

HaCaT [3] = assay: Antimitotic activity against human HaCaT cells assessed as mitotic index at 2 uM after 20 hrs; assay type: functional; summary of the method: as §1
HaCaT [4] = assay: Antimitotic activity against human HaCaT cells assessed as mitotic index at 10 uM after 20 hrs; assay type: functional; summary of the method: as §1
HaCaT [5] = assay: Antimitotic activity against human HaCaT cells assessed as mitotic index at 20 uM after 20 hrs; assay type: functional; summary of the method: as §1
HaCaT [6] = assay: Antimitotic activity against human HaCaT cells assessed as mitotic index at 30 uM after 20 hrs; assay type: functional; summary of the method: as §1
HaCaT [7] = assay: Antimitotic activity against human HaCaT cells assessed as mitotic index at 0.4 uM after 20 hrs; assay type: functional; summary of the method: as §1
HaCaT [8] = assay: Antimitotic activity against human HaCaT cells assessed as mitotic index at 3 uM after 20 hrs; assay type: functional; summary of the method: as §1
HaCaT [9] = assay: Antimitotic activity against human HaCaT cells assessed as mitotic index at 1 uM after 20 hrs; assay type: functional; summary of the method: as §1
HaCaT [10] = assay: Antimitotic activity against human HaCaT cells assessed as mitotic index at 100 uM after 20 hrs; assay type: functional; summary of the method: as §1
HaCaT [11] = assay: Antimitotic activity against human HaCaT cells assessed as mitotic index at 0.5 uM after 20 hrs; assay type: functional; summary of the method: as §1
HaCaT [12] = assay: Antimitotic activity against human HaCaT cells assessed as mitotic index at 0.2 uM after 20 hrs; assay type: functional; summary of the method: as §1
Tubulin = Tubulin (Sus scrofa, UniProt P02554+P02550); assay: Inhibition of pig brain tubulin polymerization
Summary of the method: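 Pig brain tubulin purified by three warm/cold assembly cycles in 1 M monosodium glutamate pH 6.6 with 1 mM GTP. Compound (DMSO, 4% v/v final) preincubated with tubulin 15 min at 30 °C in 0.8 M glutamate pH 6.6 without GTP. Samples then chilled, given GTP, and shifted from 0 °C to 30 °C. Turbidity read at 350 nm. IC50 is 50% inhibition of polymerization extent at 20 min, by linear interpolation.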

Tubulin (Sus scrofa) = Tubulin (Sus scrofa) (UniProt P02554+P02550); assay: Binding affinity to pig brain tubulin at 10 uM after 15 mins relative to control
HaCaT [13] = assay: Antimitotic activity against human HaCaT cells assessed as mitotic index at 50 uM after 20 hrs; assay type: functional; summary of the method: as §1
HaCaT [14] = assay: Antimitotic activity against human HaCaT cells assessed as mitotic index at 1.5 uM after 20 hrs; assay type: functional; summary of the method: as §1

Sequence of Tubulin (Sus scrofa) (P02550 whole entry, looked up): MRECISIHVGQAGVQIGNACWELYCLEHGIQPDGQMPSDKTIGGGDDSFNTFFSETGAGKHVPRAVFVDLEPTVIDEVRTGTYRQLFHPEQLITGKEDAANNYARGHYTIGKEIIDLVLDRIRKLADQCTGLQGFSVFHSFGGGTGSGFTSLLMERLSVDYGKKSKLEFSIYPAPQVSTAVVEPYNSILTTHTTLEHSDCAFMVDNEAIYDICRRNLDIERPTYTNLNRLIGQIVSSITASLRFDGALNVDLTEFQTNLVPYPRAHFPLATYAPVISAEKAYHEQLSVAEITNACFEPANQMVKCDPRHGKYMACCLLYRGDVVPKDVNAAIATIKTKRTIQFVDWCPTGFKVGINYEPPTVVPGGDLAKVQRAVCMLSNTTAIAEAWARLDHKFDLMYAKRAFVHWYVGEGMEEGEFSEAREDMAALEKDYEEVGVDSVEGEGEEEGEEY
Sequence of Tubulin (Sus scrofa) (P02554 whole entry, looked up): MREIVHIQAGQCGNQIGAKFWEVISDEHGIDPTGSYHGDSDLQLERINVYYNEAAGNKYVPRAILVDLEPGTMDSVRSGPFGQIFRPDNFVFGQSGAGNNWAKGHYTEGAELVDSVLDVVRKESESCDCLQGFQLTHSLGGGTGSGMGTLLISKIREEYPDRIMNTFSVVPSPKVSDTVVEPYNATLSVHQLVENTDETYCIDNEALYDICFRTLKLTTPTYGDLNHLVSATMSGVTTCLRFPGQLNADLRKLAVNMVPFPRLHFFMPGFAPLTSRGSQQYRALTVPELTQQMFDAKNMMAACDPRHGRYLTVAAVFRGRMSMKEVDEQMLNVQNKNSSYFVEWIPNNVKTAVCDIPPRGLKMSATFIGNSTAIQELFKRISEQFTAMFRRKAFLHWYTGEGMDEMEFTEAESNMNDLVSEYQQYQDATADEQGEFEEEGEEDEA

## COC(=O)c1cc(CCc2cc(SC)ccc2OC)ccc1O
HaCaT [1]
  IC50: 860 nM
HaCaT [2]
  Activity: 37%

## COC(=O)c1cc(CCc2cc(C(C)=O)ccc2OC)ccc1O
HaCaT [3]
  Activity: 26%
HaCaT [1]
  IC50: 660 nM

## COC(=O)c1cc(CCc2c(OC)ccc(OC)c2OC)ccc1O
HaCaT [1]
  IC50: 3500 nM
HaCaT [4]
  Activity: 25%

## COC(=O)c1cc(CCc2cc(O)ccc2OC)ccc1O
HaCaT [1]
  IC50: 8700 nM
HaCaT [5]
  Activity: 57%

## COC(=O)c1cc(CCc2cc(Cl)ccc2OC)ccc1O
HaCaT [1]
  IC50: 6900 nM
HaCaT [6]
  Activity: 27%

## COC(=O)c1cc(CCc2c(OC)cccc2OC)ccc1O
HaCaT [1]
  IC50: 110 nM
HaCaT [7]
  Activity: 24%

## CCOc1ccc(OCC)c(CCc2ccc(O)c(C(=O)OC)c2)c1
HaCaT [1]
  IC50: 380 nM
HaCaT [8]
  Activity: 20%

## COC(=O)c1cc(CCc2cc(OC)ccc2Br)ccc1O
HaCaT [9]
  Activity: 20%
HaCaT [1]
  IC50: 210 nM

## CCc1cccc(OC)c1CCc1ccc(O)c(C(=O)OC)c1
HaCaT [9]
  Activity: 50%
HaCaT [1]
  IC50: 200 nM

## COC(=O)c1cc(CCc2cc(OC(C)=O)ccc2OC(C)=O)ccc1O
HaCaT [1]
  IC50: 24000 nM

## COC(=O)c1cc(CCc2cccc(OC)c2OC)ccc1O
HaCaT [1]
  IC50: 33000 nM
HaCaT [10]
  Activity: 3.7%

## COC(=O)c1cc(CCc2cc(OC)c(OC)c(OC)c2)ccc1O
HaCaT [1]
  IC50: 3500 nM
HaCaT [4]
  Activity: 18%

## CCc1ccc(OC)c(CCc2ccc(O)c(C(=O)OC)c2)c1
HaCaT [9]
  Activity: 44%
HaCaT [1]
  IC50: 430 nM

## CCOc1ccc(OC)c(CCc2ccc(O)c(C(=O)OC)c2)c1
HaCaT [1]
  IC50: 540 nM
HaCaT [11]
  Activity: 31%

## COC(=O)c1cc(CCc2cc(OC)ccc2N(C)C)ccc1O
HaCaT [1]
  IC50: 650 nM
HaCaT [8]
  Activity: 42%

## COC(=O)c1cc(CCc2ccc(OC)cc2OC)ccc1O
HaCaT [1]
  IC50: 19000 nM
HaCaT [10]
  Activity: 7.2%

## COC(=O)c1cc(CCc2cc(OC)ccc2OC)ccc1O
HaCaT [1]
  IC50: 47 nM
HaCaT [12]
  Activity: 36%
Tubulin
  IC50: 1000 nM
Tubulin (Sus scrofa)
  Activity: 43%

## COC(=O)c1cc(CCc2cc(O)ccc2O)ccc1O
HaCaT [1]
  IC50: 21000 nM
HaCaT [13]
  Activity: 2.2%

## CCOc1ccc(OC)cc1CCc1ccc(O)c(C(=O)OC)c1
HaCaT [1]
  IC50: 120 nM
HaCaT [12]
  Activity: 38%

## COC(=O)c1cc(CCc2cc(N(C)C)ccc2OC)ccc1O
HaCaT [1]
  IC50: 920 nM
HaCaT [2]
  Activity: 28%

## COC(=O)c1cc(CCc2cc(OC)c(C(C)(C)C)cc2C(C)=O)ccc1O
HaCaT [1]
  IC50: 8200 nM
HaCaT [10]
  Activity: 4.4%

## COC(=O)c1cc(CCc2cc(OC)ccc2C(C)=O)ccc1O
HaCaT [1]
  IC50: 41 nM
HaCaT [14]
  Activity: 46%

## COC(=O)c1cc(CCc2cc(OC)ccc2O)ccc1O
HaCaT [3]
  Activity: 27%
HaCaT [1]
  IC50: 1100 nM

## COC(=O)c1cc(CCc2ccccc2OC)ccc1O
HaCaT [1]
  IC50: 20000 nM
HaCaT [6]
  Activity: 16%

## COC(=O)c1cc(CCc2cccc(OC)c2)ccc1O
HaCaT [1]
  IC50: 37000 nM
HaCaT [10]
  Activity: 36%

## CCc1ccc(OC)cc1CCc1ccc(O)c(C(=O)OC)c1
HaCaT [1]
  IC50: 130 nM
HaCaT [7]
  Activity: 47%

## COC(=O)c1cc(CCc2ccc3c(c2)OCO3)ccc1O
HaCaT [1]
  IC50: 36000 nM
HaCaT [10]
  Activity: 2.9%

## CCc1ccc(CC)c(CCc2ccc(O)c(C(=O)OC)c2)c1
HaCaT [3]
  Activity: 30%
HaCaT [1]
  IC50: 650 nM
